{
  "source": "paper PMC3540799",
  "about": "(NeuroImage, 2012)",
  "key": {"[1]": {"details": "cited from earlier work"}, "[2]": {"experiment": "Radioactivity and radiolabeled metabolites in blood plasma", "assay_type": "in vivo, rhesus macaques", "outline": "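Macaques received atropine and ketamine i.m., then isoflurane 1–3% in oxygen. Tracer was given i.v. via saphenous vein, and venous blood (0.5 mL) was drawn at 0, 1, 2, 3, 5, 10 and 30 min. Whole blood and plasma were gamma counted. Heparinized plasma was extracted with 3 volumes acetonitrile and run on radio-HPLC. Parent and metabolite fractions came from peak areas, expressed as %ID/mL.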"}, "[3]": {"experiment": "Dynamic PET/CT/MRI of the brain with compartmental pharmacokinetic modeling", "assay_type": "in vivo, rhesus macaques", "details": "for k1 (influx rate constant) / k2 (efflux rate constant) / k3 rate constant: baseline", "outline": "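Four rhesus macaques (2 male, 2 female): atropine 0.04 mg/kg i.m., ketamine 10–15 mg/kg i.m., isoflurane 1–3% in oxygen; i.v. tracer via saphenous vein. Baseline dynamic PET with the 18F-labelled HDAC substrate and, separately, its 18F-labelled cleavage product. Carotid-derived plasma input was corrected by plasma-to-blood ratio and radio-HPLC metabolite fractions. Rate constants came from two-input, three-tissue-compartment fitting of regional brain time-activity curves.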"}, "[4]": {"details": "up to 3 hours post radiotracer administration; ref Nishii et al., 2011; cited from earlier work"}, "[5]": {"details": "at 30 min after the radiotracer administration; ref Nishii R, 2007; cited from earlier work"}, "[6]": {"system": "class IIa HDACs", "assay_type": "biochemical", "details": "non-radiolabeled FAHA; 10 ng enzyme, 30 min at 30°C"}, "[7]": {"system": "HDAC class IIa enzymes", "experiment": "SAHA-mediated dose-dependent inhibition of [18F]FAHA accumulation in the brain", "assay_type": "in vivo, rhesus macaques", "details": "pretreatment with increasing doses of SAHA; blood plasma"}, "[8]": {"details": "ref Hendricks, et al 2011, Zeglis"}},
  "note": "Where two headings read alike, the source gives them in different places.",
  "data": [
    {"smiles": "Nc1ccccc1NC(=O)c1ccc(CN[11C](=O)OCc2cccnc2)cc1", "note": "[[^11C]MS-275]", "values": [
      {"measurement": "accumulation in the brain (PET)", "setting": "[1]; ref Hooker, et al 2010", "result": "did not accumulate in the brain"},
      {"measurement": "blood-brain barrier (BBB) permeability", "setting": "[1]; ref Hooker, et al 2010", "result": "poor"}
    ]},
    {"smiles": "O=C(O)C[18F]", "note": "[[^18F]FACE, [^18F]fluoroacetate]", "values": [
      {"measurement": "[18F]fluoride in blood plasma", "setting": "[2]; 30 min post [18F]FACE administration", "result": "< 2 % of total radioactivity"},
      {"measurement": "Partition of [18F]FACE-derived radioactivity in blood between RBCs and plasma", "setting": "[2]; rhesus monkey, in vivo", "result": "70.2±8.4", "unit": "%"},
      {"measurement": "brain-to-muscle concentration ratio", "setting": "[3]; 30 min post injection", "result": "0.78±0.28"},
      {"measurement": "whole brain-to-blood concentration ratio", "setting": "[3]; 30 min post injection", "result": "0.55±0.18"},
      {"measurement": "k1 (influx rate constant)", "setting": "[3]; Amygdala", "result": "0.020 ± 0.035"},
      {"measurement": "k2 (efflux rate constant)", "setting": "[3]; Amygdala", "result": "0.088 ± 0.063"},
      {"measurement": "k3 rate constant", "setting": "[3]; Amygdala", "result": "0.047 ± 0.040"},
      {"measurement": "k1 (influx rate constant)", "setting": "[3]; Cerebellum", "result": "0.055 ± 0.054"},
      {"measurement": "k2 (efflux rate constant)", "setting": "[3]; Cerebellum", "result": "0.202 ± 0.125"},
      {"measurement": "k3 rate constant", "setting": "[3]; Cerebellum", "result": "0.044 ± 0.066"},
      {"measurement": "k1 (influx rate constant)", "setting": "[3]; Hippocampus", "result": "0.021 ± 0.034"},
      {"measurement": "k2 (efflux rate constant)", "setting": "[3]; Hippocampus", "result": "0.118 ± 0.031"},
      {"measurement": "k3 rate constant", "setting": "[3]; Hippocampus", "result": "0.054 ± 0.039"},
      {"measurement": "k1 (influx rate constant)", "setting": "[3]; Inferior colliculus", "result": "0.019 ± 0.045"},
      {"measurement": "k2 (efflux rate constant)", "setting": "[3]; Inferior colliculus", "result": "0.034 ± 0.024"},
      {"measurement": "k3 rate constant", "setting": "[3]; Inferior colliculus", "result": "0.022 ± 0.021"},
      {"measurement": "k1 (influx rate constant)", "setting": "[3]; Nucleus accumbens", "result": "0.056 ± 0.052"},
      {"measurement": "k2 (efflux rate constant)", "setting": "[3]; Nucleus accumbens", "result": "0.179 ± 0.146"},
      {"measurement": "k3 rate constant", "setting": "[3]; Nucleus accumbens", "result": "0.025 ± 0.034"},
      {"measurement": "k1 (influx rate constant)", "setting": "[3]; Peri-aqueductal gray", "result": "0.021 ± 0.044"},
      {"measurement": "k2 (efflux rate constant)", "setting": "[3]; Peri-aqueductal gray", "result": "0.050 ± 0.034"},
      {"measurement": "k3 rate constant", "setting": "[3]; Peri-aqueductal gray", "result": "0.026 ± 0.023"},
      {"measurement": "k1 (influx rate constant)", "setting": "[3]; Putamen", "result": "0.024 ± 0.033"},
      {"measurement": "k2 (efflux rate constant)", "setting": "[3]; Putamen", "result": "0.059 ± 0.063"},
      {"measurement": "k3 rate constant", "setting": "[3]; Putamen", "result": "0.026 ± 0.031"},
      {"measurement": "k1 (influx rate constant)", "setting": "[3]; Temporal cortex", "result": "0.016 ± 0.046"},
      {"measurement": "k2 (efflux rate constant)", "setting": "[3]; Temporal cortex", "result": "0.037 ± 0.014"},
      {"measurement": "k3 rate constant", "setting": "[3]; Temporal cortex", "result": "0.033 ± 0.018"},
      {"measurement": "k1 (influx rate constant)", "setting": "[3]; Thalamus", "result": "0.020 ± 0.482"},
      {"measurement": "k2 (efflux rate constant)", "setting": "[3]; Thalamus", "result": "0.048 ± 0.067"},
      {"measurement": "k3 rate constant", "setting": "[3]; Thalamus", "result": "0.022 ± 0.022"},
      {"measurement": "k1 (influx rate constant)", "setting": "[3]; White matter", "result": "0.015 ± 0.019"},
      {"measurement": "k2 (efflux rate constant)", "setting": "[3]; White matter", "result": "0.089 ± 0.103"},
      {"measurement": "k3 rate constant", "setting": "[3]; White matter", "result": "0.029 ± 0.022"},
      {"measurement": "k1 (influx rate constant)", "setting": "[3]; Whole brain", "result": "0.045 ± 0.034"},
      {"measurement": "k2 (efflux rate constant)", "setting": "[3]; Whole brain", "result": "0.170 ± 0.145"},
      {"measurement": "k3 rate constant", "setting": "[3]; Whole brain", "result": "0.033 ± 0.065"},
      {"measurement": "efflux rate constant k2FACE relative to that of [18F]FAHA", "setting": "[3]; fold less than [18F]FAHA", "result": "4 to 10", "unit": "fold"},
      {"measurement": "[18F]fluorocitrate anabolite in blood", "setting": "[4]", "result": "not detectable"}
    ]},
    {"smiles": "O=C(C[18F])NCCCCCC(=O)Nc1ccccc1", "note": "[[^18F]FAHA, 6-([^18F]fluoroacetamido)-1-hexanoicanilide]", "values": [
      {"measurement": "accumulation of [18F]FAHA in the brain", "setting": "[5]", "result": "significant accumulation"},
      {"measurement": "fraction of [18F]FAHA catabolized to [18F]FACE in blood plasma", "setting": "[2]; by 30 min post injection", "result": "almost all"},
      {"measurement": "k1 (influx rate constant)", "setting": "[3]; Amygdala", "result": "0.512 ± 0.1283"},
      {"measurement": "k2 (efflux rate constant)", "setting": "[3]; Amygdala", "result": "0.493 ± 0.118"},
      {"measurement": "k3 rate constant", "setting": "[3]; Amygdala", "result": "0.259 ± 0.093"},
      {"measurement": "k1 (influx rate constant)", "setting": "[3]; Cerebellum", "result": "0.645 ± 0.2594"},
      {"measurement": "k2 (efflux rate constant)", "setting": "[3]; Cerebellum", "result": "1.001 ± 0.475"},
      {"measurement": "k3 rate constant", "setting": "[3]; Cerebellum", "result": "0.380 ± 0.279"},
      {"measurement": "k1 (influx rate constant)", "setting": "[3]; Hippocampus", "result": "0.595 ± 0.071"},
      {"measurement": "k2 (efflux rate constant)", "setting": "[3]; Hippocampus", "result": "0.883 ± 0.738"},
      {"measurement": "k3 rate constant", "setting": "[3]; Hippocampus", "result": "0.279 ± 0.213"},
      {"measurement": "k1 (influx rate constant)", "setting": "[3]; Inferior colliculus", "result": "0.706 ± 0.2366"},
      {"measurement": "k2 (efflux rate constant)", "setting": "[3]; Inferior colliculus", "result": "0.644 ± 0.312"},
      {"measurement": "k3 rate constant", "setting": "[3]; Inferior colliculus", "result": "0.267 ± 0.108"},
      {"measurement": "k1 (influx rate constant)", "setting": "[3]; Nucleus accumbens", "result": "0.626 ± 0.5812"},
      {"measurement": "k2 (efflux rate constant)", "setting": "[3]; Nucleus accumbens", "result": "1.181 ± 1.6532"},
      {"measurement": "k3 rate constant", "setting": "[3]; Nucleus accumbens", "result": "0.401 ± 0.296"},
      {"measurement": "k1 (influx rate constant)", "setting": "[3]; Peri-aqueductal gray", "result": "0.619 ± 0.2961"},
      {"measurement": "k2 (efflux rate constant)", "setting": "[3]; Peri-aqueductal gray", "result": "0.554 ± 0.256"},
      {"measurement": "k3 rate constant", "setting": "[3]; Peri-aqueductal gray", "result": "0.236 ± 0.088"},
      {"measurement": "k1 (influx rate constant)", "setting": "[3]; Putamen", "result": "0.708 ± 0.3726"},
      {"measurement": "k2 (efflux rate constant)", "setting": "[3]; Putamen", "result": "0.731 ± 0.617"},
      {"measurement": "k3 rate constant", "setting": "[3]; Putamen", "result": "0.328 ± 0.079"},
      {"measurement": "k1 (influx rate constant)", "setting": "[3]; Temporal cortex", "result": "0.438 ± 0.2453"},
      {"measurement": "k2 (efflux rate constant)", "setting": "[3]; Temporal cortex", "result": "0.558 ± 0.2452"},
      {"measurement": "k3 rate constant", "setting": "[3]; Temporal cortex", "result": "0.158 ± 0.056"},
      {"measurement": "k1 (influx rate constant)", "setting": "[3]; Thalamus", "result": "0.765 ± 0.4308"},
      {"measurement": "k2 (efflux rate constant)", "setting": "[3]; Thalamus", "result": "0.604 ± 0.365"},
      {"measurement": "k3 rate constant", "setting": "[3]; Thalamus", "result": "0.192 ± 0.032"},
      {"measurement": "k1 (influx rate constant)", "setting": "[3]; White matter", "result": "0.463 ± 0.2052"},
      {"measurement": "k2 (efflux rate constant)", "setting": "[3]; White matter", "result": "0.810 ± 0.269"},
      {"measurement": "k3 rate constant", "setting": "[3]; White matter", "result": "0.187 ± 0.135"},
      {"measurement": "k1 (influx rate constant)", "setting": "[3]; Whole brain", "result": "0.424 ± 0.2637"},
      {"measurement": "k2 (efflux rate constant)", "setting": "[3]; Whole brain", "result": "0.611 ± 0.5713"},
      {"measurement": "k3 rate constant", "setting": "[3]; Whole brain", "result": "0.192 ± 0.222"},
      {"measurement": "whole brain Ki of [18F]FAHA relative to Ki of [18F]FACE", "setting": "[3]; whole brain", "result": "about 50 fold"},
      {"measurement": "Kcat values for class IIa HDACs compared with other classes of HDACs", "setting": "[6]", "result": "two orders of magnitude higher"}
    ]},
    {"smiles": "O=C(CCCCCCC(=O)Nc1ccc([18F])cc1)NO", "note": "[[^18F]SAHA, [^18F]suberoylanilide hydroxamic acid]", "values": [
      {"measurement": "accumulation in the brain (PET)", "setting": "[1]; [8]", "result": "did not accumulate in the brain"},
      {"measurement": "washout from the brain", "setting": "[1]; [8]", "result": "excessive washout"}
    ]},
    {"smiles": "O=C(CCCCCCC(=O)Nc1ccccc1)NO", "note": "[SAHA, vorinostat]", "values": [
      {"measurement": "effect on circulation half-time and AUC of [18F]FAHA", "setting": "[7]", "result": "dose-dependent log-linear increase"}
    ]}
  ]
}
